Screening results deposited in PubChem by several laboratories.
Hits are enriched below; roughly 4.3% of the tested compounds scored in any of these assays.
CR mimetic SO: reduction of superoxide in aged yeast, primary screen, HTS. S. cerevisiae aged cells, superoxide DHE fluorescence; active compounds read low. superoxide response (% of plate mean), % at 10 µM. 330,000 compounds, 0.18% hits;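 active means superoxide response under a set limit, about three screen SD below normal, cut at about 65% in these data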;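 further: yeast aged for seven days with compound at 30 °C before DHE staining; 100% = average MFI of all compound-treated wells on the plate with controls excluded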
SR-BI uptake up: activators of SR-BI mediated DiI-HDL uptake, primary screen, ldlA[mSR-BI] CHO cells, DiI fluorescence; 3 h; 100 = double the neutral-control signal; activation, % at 12.5 µM; 320,000 compounds, 0.096% hits; AID 504775, 2011;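 active means mean replicate activation of at least 60% and every replicate at or above 60%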;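 further: 0% = median plate neutral-control signal and 100% = twice that signal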
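System: LDL receptor-deficient CHO ldlA cells overexpressing murine SR-BI | Timing: 3 h uptake period with compound, 37 °C | Medium: HEPES-buffered (25 mM, pH 7.4) F12 plus 0.5% BSA | Dosing: Single-point compound dose | Signal: Bottom-read fluorescence, 550/595 nm | Read-out: Retained DiI signal reflecting DiI-HDL uptake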
SR-BI HDL uptake: inhibitors of SR-BI mediated HDL lipid uptake, primary screen, ldlA[mSR-BI] cells, fluorescence, single point; Scavenger receptor class B member 1 (Mus musculus), Q61009; ldlA[mSR-BI] CHO cells, DiI-HDL uptake fluorescence, 3 h; inhibition, % at 12.5 µM; 320,000 compounds, 0.96% hits;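 active means mean replicate inhibition of at least 70% and a set share of replicates each scoring 70 or more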;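 further: 0% = median of neutral control wells and 100% = median of positive control wells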
Target sequence (Q61009 whole entry, looked up): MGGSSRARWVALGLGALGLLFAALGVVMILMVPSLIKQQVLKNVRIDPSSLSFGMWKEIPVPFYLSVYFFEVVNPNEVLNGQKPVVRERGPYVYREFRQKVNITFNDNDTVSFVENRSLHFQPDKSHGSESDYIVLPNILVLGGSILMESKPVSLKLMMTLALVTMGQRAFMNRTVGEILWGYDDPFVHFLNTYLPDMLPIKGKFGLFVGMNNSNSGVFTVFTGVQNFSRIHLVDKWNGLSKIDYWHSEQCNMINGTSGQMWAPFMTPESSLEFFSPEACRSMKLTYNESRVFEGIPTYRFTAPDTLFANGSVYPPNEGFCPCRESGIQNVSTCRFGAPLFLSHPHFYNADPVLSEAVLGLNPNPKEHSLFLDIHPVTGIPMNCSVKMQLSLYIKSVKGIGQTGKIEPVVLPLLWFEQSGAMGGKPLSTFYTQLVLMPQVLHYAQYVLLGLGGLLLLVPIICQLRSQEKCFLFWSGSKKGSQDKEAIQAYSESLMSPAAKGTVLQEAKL
SMARCA2 act: SMARCA2 (BRM) function activators, primary screen, cell-based, luminescence, high throughput; MG213 cells, MMTV-luciferase reporter, dexamethasone, overnight; activation, % at 9.1 µM; 370,000 compounds, 1% hits; AID 652017, 2013; in the data active means activation above about 7.8%;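 further: 0% = vehicle wells and 100% = reference activator wells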
AHR act: AHR activators, primary screen, cell-based, luminescence, luciferase reporter, human; activation, % at 5 µM; AHR-responsive luciferase reporter cells; 320,000 compounds, 2.5% hits; in the data active means activation above about 47%;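 further: 0% = vehicle wells and 100% = reference agonist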
Lipid droplet: inhibitors of hepatocyte lipid droplet formation, primary screen, imaging, high-throughput imaging, BODIPY stain; inhibition, % at 6.5 µM; AID 1656, 2009; 240,000 compounds, 0.4% hits; AML12 mouse hepatocytes, oleate lipid droplets;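 active means lipid droplet intensity inhibited by at least 50%, with more than 500 cells counted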
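Test system: AML12 hepatocytes (mouse); reagent: oleate loading, 100 µM; dosing: one dose, 6.5 µM compound; incubation: overnight exposure; signal: fluorescence imaging, 20x objective, two fields per well; read-out basis: % inhibition of corrected integrated BODIPY droplet signal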
* marks the source's active call; other numbers are inactive results; ? = inconclusive; / = not tested or not shown.

SMILES	CR mimetic SO	SR-BI uptake up	SR-BI HDL uptake	SMARCA2 act	AHR act	Lipid droplet
c1ccc(CNc2c(-c3cccc(SC4CCCCC4)c3)nc3ccccn23)cc1	92.5	-17.7	17.7	-3.1	4.0	/
Cc1cccc(C(=O)NNC(=O)c2ccc(Cl)cc2)c1O	99.3	-75.0	75.0*	3.1	11.1	2.3
Cc1ccc(NC(=O)C2=C(O)CCn3c2nc2ccccc23)cc1	113.0	-14.2	14.2	3.9	56.9*	14.2
COc1ccc(/C=C/C(=O)Nc2cc(=O)n(C)c(=O)n2C)cc1	86.2	17.4	-17.4	0.9	47.2*	?
COc1ccc(OC)c(C(=O)CSc2nnc(Cc3cccs3)n2CCc2ccccc2)c1	116.8	-20.2	20.2	-3.6	59.4*	/
O=C(CSc1nnc(-c2ccccn2)n1-c1ccccc1)Nc1cccc2ccccc12	/	/	/	-3.7	/	/
CCOc1ccc(C(=O)NCC(=O)NCCSc2ccc(Br)cc2)cc1OCC	/	-87.3	87.3*	-5.4	/	/
O=C1CNC(=O)c2c(nc3n2CCC3)N1	91.8	-0.7	0.7	7.8*	-0.1	/
Cc1ccc(C)c(Nc2nc(-c3ccncc3)nc3ccccc23)c1	107.0	-48.0	48.0	-1.6	67.9*	/
COC(=O)c1ccccc1NC(=O)NCC1CCN(Cc2ccc(OC)cc2)CC1	/	/	/	-2.5	/	/
NC(=O)c1ncn([C@@H]2O[C@H](C(=O)N[C@H](Cc3c[nH]c4ccccc34)C(=O)N3CCN(CC(=O)N4CCCC4)CC3)[C@@H](O)[C@H]2O)n1	/	/	/	-0.8	/	/
CCC(C(=O)NC(C)(C)C)N(Cc1ccccc1Cl)C(=O)c1snc(C(N)=O)c1N (configuration not stated)	99.0	-5.6	5.6	0.0	1.0	-38.9
c1cncc(-c2nnc(-c3ccco3)o2)c1	97.7	19.3	-19.3	-2.9	-1.5	11.9
COc1ccc(NC(=O)CN(C)C(=O)c2cccc(S(=O)(=O)N3CCCc4ccccc43)c2)cc1	107.5	-38.5	38.5	-0.2	6.3	/
O=C(Cc1cccc(NC(=O)C2CCCN(C(=O)C3CC3)C2)c1)Nc1ccc(C(=O)N2CCCCC2)cc1 (configuration not stated)	/	-75.3	75.3*	-2.9	/	/
N#Cc1c2n(c3c(=S)nc[nH]c13)CCCCC2	91.2	26.0	-26.0	0.3	1.0	/
CCCCNC(=O)c1ccccc1NC(=O)c1ccc2c(c1)OCO2	94.3	-29.7	29.7	1.0	58.1*	4.8
COc1cccc(-c2nn(C)c3sc(C(=O)NCc4ccc5c(c4)OCO5)cc23)c1	107.0	-13.5	13.5	-3.9	50.3*	/
O=C(Nc1nnc(-c2ccco2)o1)c1ccc(S(=O)(=O)N2CCCCC2)cc1	/	/	/	-5.8	/	/
COCCCNc1ccn2nc(-c3ccc(OCCN4CCOCC4)cc3)cc2n1	/	/	/	7.9*	/	/
O=C(Nc1cc(Cl)ccc1-n1cncn1)c1cc(F)c(F)c(F)c1F	117.3	-25.2	25.2	1.2	55.8*	/
Cc1ccc2nc(SCC(=O)Nc3cc([N+](=O)[O-])ccc3F)[nH]c2c1	97.3	-60.6	60.6	1.5	40.0	5.5
CCCCNC(=O)NCCCN1CCN(c2ccc(F)cc2)CC1	/	/	/	-3.5	/	/
Cc1ccc(C)c(NC(=O)CN(C)C(=O)c2cc([N+](=O)[O-])ccc2N2CCOCC2)c1	86.2	1.5	-1.5	-1.5	-0.3	/
CCN1CCCCC(NC(=O)c2cccc(C(F)(F)F)c2)C1=O (configuration not stated)	/	/	/	-3.5	/	/
CN(N)c1nc(-c2ccccc2)cc(-c2ccccc2)n1	107.4	-41.4	41.4	-2.5	66.3*	-2.0
Cc1ccc(-n2[nH]c(C)c(C=Nc3ccc(Br)cn3)c2=O)cc1	116.9	7.6	-7.6	-3.7	70.5*	0.7
Clc1c(-c2ccccc2)nc2ccccn12	106.8	16.8	-16.8	1.4	42.0	12.2
COc1cc(NC(=O)c2ccc3c(c2)OCO3)c2ncccc2c1	93.5	-78.0	78.0*	-2.7	65.5*	-25.1
